Data taken from ChEMBL document CHEMBL1122255, “Synthesis and receptor binding studies relevant to the neuroleptic activities of some 1-methyl-4-piperidylidene-9-substituted-pyrrolo[2,1-b][3]benzazepine derivatives” (J Med Chem, 1983).

Tests used:
[1] = target: T1, Alpha-2A adrenergic receptor (Bos taurus, UniProt Q28838); experiment: Displacement of [3H]- clonidine radioligand binding at the alpha-2 adrenergic receptor binding site of calf cerebral cortex; assay type: tissue-based
T1 sequence (Q28838 whole entry): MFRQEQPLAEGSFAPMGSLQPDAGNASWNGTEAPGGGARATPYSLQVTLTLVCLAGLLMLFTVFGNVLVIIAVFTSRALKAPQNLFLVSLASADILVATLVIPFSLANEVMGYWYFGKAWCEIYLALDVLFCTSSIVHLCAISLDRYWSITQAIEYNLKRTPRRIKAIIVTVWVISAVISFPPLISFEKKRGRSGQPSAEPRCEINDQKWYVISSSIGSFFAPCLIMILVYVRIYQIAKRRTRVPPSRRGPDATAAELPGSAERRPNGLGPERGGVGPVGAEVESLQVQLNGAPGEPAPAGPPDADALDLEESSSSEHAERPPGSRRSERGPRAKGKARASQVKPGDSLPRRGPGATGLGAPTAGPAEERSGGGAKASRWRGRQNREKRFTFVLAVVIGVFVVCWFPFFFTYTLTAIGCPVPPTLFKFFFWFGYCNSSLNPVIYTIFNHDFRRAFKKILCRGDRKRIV
How it was run: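 Calf cerebral cortex membranes were incubated with [3H]clonidine (23 Ci/mmol) at 0.2 nM and 3–5 triplicate test concentrations. Nonspecific binding was defined with 100 nM clonidine. Bound ligand was isolated by rapid filtration and counted by liquid scintillation. IC50 for displacing specific binding came from percent inhibition–concentration data by regression.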

[2] = target: Muscarinic acetylcholine receptor; experiment: Displacement of [3H]- QNB binding at the muscarinic-cholinergic binding site of rat brain S1
[3] = target: T2, Alpha-1A adrenergic receptor (Bos taurus, UniProt P18130); experiment: Displacement of [3H]- prazosin radioligand binding at the alpha 1-adrenergic binding site of calf cerebral cortex; assay type: tissue-based
T2 sequence (P18130 whole entry): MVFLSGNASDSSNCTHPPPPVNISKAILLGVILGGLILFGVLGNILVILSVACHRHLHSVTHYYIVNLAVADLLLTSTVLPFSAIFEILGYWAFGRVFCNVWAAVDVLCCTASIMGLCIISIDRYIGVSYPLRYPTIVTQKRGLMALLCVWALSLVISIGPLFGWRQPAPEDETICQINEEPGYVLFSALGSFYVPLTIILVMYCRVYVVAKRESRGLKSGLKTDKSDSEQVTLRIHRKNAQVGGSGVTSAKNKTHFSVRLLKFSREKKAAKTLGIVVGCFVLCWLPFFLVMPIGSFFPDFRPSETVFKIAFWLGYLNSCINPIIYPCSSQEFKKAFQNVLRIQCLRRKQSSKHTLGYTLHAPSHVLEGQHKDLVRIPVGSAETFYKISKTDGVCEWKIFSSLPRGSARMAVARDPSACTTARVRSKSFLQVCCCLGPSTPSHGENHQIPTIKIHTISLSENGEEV

CN1CCC(=C2c3cc(C(=O)O)ccc3C=Cn3cccc32)CC1
Ki [1]: 77000 nM | Ki [2]: 9800 nM | Ki [3]: 1200 nM

CN1CCC(=C2c3ccccc3C=Cn3cccc32)CC1
Ki [1]: 226 nM | Ki [2]: 14.5 nM | Ki [3]: 29 nM

CN1CCC(=C2c3cc(Br)ccc3CCn3cccc32)CC1
Ki [1]: 430 nM | Ki [2]: 60 nM | Ki [3]: 44 nM

CN1CCC(=C2c3cc(C#N)ccc3CCn3cccc32)CC1
Ki [1]: 2050 nM | Ki [2]: 270 nM

CN1CCC(=C2c3cc(C#N)ccc3C=Cn3cccc32)CC1
Ki [1]: 1030 nM | Ki [2]: 21 nM | Ki [3]: 30 nM

CN1CCC(=C2c3cc(Cl)ccc3CCn3cccc32)CC1
Ki [1]: 600 nM | Ki [2]: 48 nM | Ki [3]: 80 nM

CN1CCC(=C2c3ccccc3CCn3cccc32)CC1
Ki [1]: 730 nM | Ki [2]: 49 nM | Ki [3]: 130 nM

CN1CCC(=C2c3cc(SC(F)(F)F)ccc3CCn3cccc32)CC1
Ki [1]: 330 nM | Ki [2]: 250 nM | Ki [3]: 36 nM

CN1CCC(=C2c3cc(Br)ccc3C=Cn3cccc32)CC1
Ki [1]: 210 nM | Ki [2]: 18 nM | Ki [3]: 19 nM

CN1CCC(=C2c3cc(Cl)ccc3C=Cn3cccc32)CC1
Ki [1]: 310 nM | Ki [2]: 20 nM | Ki [3]: 20 nM

CN1CCC(=C2c3cc(SC(F)(F)F)ccc3C=Cn3cccc32)CC1
Ki [1]: 230 nM | Ki [2]: 88 nM | Ki [3]: 13 nM

CN1CCC(=C2c3cc(C(=O)O)ccc3CCn3cccc32)CC1
Ki [2]: > 50000 nM

CN1CCC(=C2c3ccccc3C=Cc3ccccc32)CC1 [CYPROHEPTADINE]
Ki [2]: 4 nM
